Screening results (PubChem BioAssay)
NR2E3 ag-1 – inhibitors of NR2E3-RetCOR corepressor binding, primary screen, NR2E3 agonist project, biochemical, TR-FRET, GST-NR2E3, biotin-RetCOR; Photoreceptor-specific nuclear receptor (Homo sapiens), Q9Y5X4; 1536-well; inhibition of corepressor binding, % at 4.78 µM; 0.12% of 320,000 active; AID 2300, 2010;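 active = percent inhibition above the cutoff of mean plus 3 SD of all tested compounds, set per screening campaign, cut at about 20% in these data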;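 also: 0% = DMSO wells and 100% = biotin wells as full block of FRET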
Target sequence (Q9Y5X4 whole entry, looked up): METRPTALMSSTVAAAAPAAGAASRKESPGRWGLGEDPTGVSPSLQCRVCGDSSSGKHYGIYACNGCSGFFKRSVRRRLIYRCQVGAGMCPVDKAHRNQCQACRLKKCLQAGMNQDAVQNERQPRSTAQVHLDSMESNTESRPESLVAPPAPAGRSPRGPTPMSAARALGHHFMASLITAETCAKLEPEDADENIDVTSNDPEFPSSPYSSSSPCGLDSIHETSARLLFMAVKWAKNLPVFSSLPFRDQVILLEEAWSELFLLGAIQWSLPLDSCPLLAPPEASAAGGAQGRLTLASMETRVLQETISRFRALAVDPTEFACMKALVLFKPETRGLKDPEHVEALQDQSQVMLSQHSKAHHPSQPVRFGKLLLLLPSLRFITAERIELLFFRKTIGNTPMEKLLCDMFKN
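System: GST-tagged NR2E3 plus biotinylated RetCOR corepressor; Amount: 1.35 nM GST-tagged NR2E3 final; Dosing: single nominal compound dose of 4.8 µM; Schedule: 5 h incubation at 4 °C; Technique: TR-FRET with europium anti-GST and streptavidin-D2, 340 nm excitation; Controls: biotin wells as high control, 0.6% DMSO wells as low control.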
HIF act – HIF pathway transcriptional activators, primary screen, cell-based, U2OS HRE-luciferase, luminescence; U2OS HRE-luciferase reporter; normalized: DMSO 0%, desferrioxamine 100%; activation, % at 7.5 µM (by protocol); 0.32% of 300,000 active; AID 1910, 2009;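 active = mean activation of at least 10% of the iron chelator positive control signal, with at least half of replicates also reaching 10%; inconclusive = mean and replicate majority disagree about reaching 10%; inactive = mean and most replicates under 10%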
LMP1 NFkB inh – EBV LMP1-driven NF-kappaB luciferase reporter inhibitors, primary screen, cell-based, luminescence, single point | 0.69% of 350,000 active | inhibition, % at 12.5 µM | LMP1-induced NF-kappaB luciferase reporter cells; in the data active = inhibition above about 41%; inconclusive = no clear call, values can overlap the other calls;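 also: 0% = neutral control wells and 100% = reference inhibitor control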
NR2E3 ag-2 – NR2E3 agonists in two-hybrid cells, primary screen, cell-based, luminescence, CHO-S, Gal4-NCOR/VP16-NR2E3; Photoreceptor-specific nuclear receptor (Homo sapiens), Q9Y5X4; luciferase; inhibition of corepressor binding, % at 3.98 µM; 0.35% of 360,000 active; AID 602229, 2012;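 active = inhibition above the mean of all tested compounds plus 3 SD, cut at about 70% in these data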;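 also: 0% = DMSO with NR2E3 transfected cells and 100% = cells lacking NR2E3 construct; higher means lower luciferase signal from less NR2E3 corepressor binding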
TROY NFkB inh – inhibitors of TROY-driven NF-kB signaling, primary screen, Q293 LMP1-TROYcd cells, NF-kB luciferase, uHTS; inhibition, % at 10 µM; 0.98% of 360,000 active; Q293 LMP1-TROYcd NF-kB luciferase reporter, 4 h;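 active = compounds whose plate-normalised and pattern-corrected inhibition of the luciferase reporter signal at the single screening dose is 50% or more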
Starred values were filed as active, the others as inactive; ? = inconclusive; · = no result shown. An excerpt weighted towards active compounds, which were near 2% of everything screened.

SMILES | NR2E3 ag-1 | HIF act | LMP1 NFkB inh | NR2E3 ag-2 | TROY NFkB inh
O=c1[nH]c2cc3ccccc3cc2nc1-c1nnnn1Cc1ccccc1 | · | · | · | 8 | 7
Cc1nc(S(=O)(=O)Nc2ccc3c(c2)OCCO3)cn1C | -3 | 0 | 4 | -4 | 11
CCOC(=O)c1c2c(n(Cc3ccccc3)c1C)C(=O)C(=O)c1ccccc1-2 | · | · | 14 | 28 | 65*
Cc1ccccc1C(=O)N1CCC2CC1c1cc(Cl)ccc12 (stereo not drawn) | · | · | 2 | -31 | 81*
CCc1ccccc1N(CC(=O)NCc1ccco1)C(=O)c1snc(C(N)=O)c1N | 2 | 0 | 55* | -10 | 23
COc1ccccc1-c1nnc(SCC(=O)Nc2ccc(Cl)cc2Cl)o1 | -3 | 2 | -9 | -8 | -6
C=CCn1c(SCC(=O)Nc2ccccc2C)nc2sc(C)c(C)c2c1=O | -4 | -2 | 0 | -26 | 1
O=C(Nc1ccc(C(=O)NCCCN2CCN(c3ccccc3)CC2)cc1)C1=CSCCO1 | 0 | -1 | 6 | 6 | -4
CCCCC1(CO)C(=O)N(c2ccccc2)N(c2ccccc2)C1=O | 0 | 0 | -5 | -4 | -10
COc1ccc(NC(=O)c2sc3ncnc(N4CCN(c5ccccn5)CC4)c3c2C)cc1Cl | -1 | 0 | 44* | -4 | 22
COc1ccc(-c2cc3nc(C)n(N)c(=O)c3s2)cc1 | 0 | -6 | 76* | 12 | 81*
Cc1ccc(F)cc1CNC(=O)C1CCC(=O)N(CCCN2CCCC2=O)C1 (stereo not drawn) | 1 | 1 | -26 | -35 | -36
O=C(OCc1ccccc1)c1ccc(NCc2cc(O)ccc2O)cc1 | · | · | -36 | 34 | 58*
CC(Oc1ccc(Br)cc1)C(=O)Nc1ccc(S(=O)(=O)NC2=NCCCCC2)cc1 (stereo not drawn) | · | · | 6 | 12 | 11
O=c1c2ccccc2oc2cc(-c3ccc4[nH]ccc4c3)ccc12 | -2 | 6 | 0 | -140 | -28
CCC(=O)OCCNc1cc(Sc2nc3ccccc3[nH]2)c2nonc2c1[N+](=O)[O-] | 1 | · | 10 | 9 | 54*
CC(=O)c1c(C)[nH]c(C(=O)Nc2nc(C)cs2)c1C | -3 | -5 | 71* | -108 | 65*
C=CCNC(=S)/N=c1/ccccn1CC | 2 | 0 | -7 | 8 | 9
CCOC(=O)c1c(C)oc2c1c(C=NCC1CCCO1)c(O)c1ccccc12 (stereo not drawn) | · | -1 | -1 | -42 | 69*
Clc1ccc2nc(-c3ccccc3)cn2c1 | -3 | -1 | -3 | -118 | 9
C[C@@]12C(=O)N(CC3CCCO3)CC(=O)N1[C@H]1c3cc(Cl)ccc3OC[C@@H]1[C@@H]2c1ccccc1 (stereo partly drawn) | · | · | 25 | -18 | 9
Cc1cccc(NC(=O)C(C)C(=O)c2ccccc2)c1 (stereo not drawn) | · | 0 | -9 | -19 | 12
C(=N\Nc1nc2ccccc2[nH]1)/c1ccncc1 | 0 | 3 | -25 | -67 | 59*
CC(C)COc1ccc(C(=O)Nc2ccc([N+](=O)[O-])cc2)cc1 | 1 | 15* | -15 | 16 | -39
CC(C)c1c(C(=O)N/N=C/c2cccc(OCc3ccccc3)c2)nnn1-c1nonc1N | -4 | -1 | -11 | -28 | 58*
SMILES | NR2E3 ag-1 | HIF act | LMP1 NFkB inh | NR2E3 ag-2 | TROY NFkB inh
Cc1cc(N)c2cc(NC(=O)/C=C/c3ccccc3Cl)ccc2n1 | 2 | -5 | 3 | 0 | 81*
CCCCNc1nc(N)nc(-c2cc(Cl)ccc2O)n1 | 3 | 13* | -40 | -71 | 28
CC(C)(C)N1CC(C(=O)Nc2ccc(C(N)=O)cc2)CC1=O (stereo not drawn) | · | · | -6 | 32 | -14
CN(C)CCC(=O)N1C/C(=C/c2ccccc2)C(=O)/C(=C\c2ccccc2)C1 | · | · | 87* | 39 | 59*
CC(=O)Nc1ccc(S(=O)(=O)N2CCN(S(=O)(=O)N3CCCCCC3)CC2)cc1 | 1 | -1 | 5 | 1 | 7
CC(=O)c1c(C)[nH]c(C(=O)OC(C)C(=O)NC2CCCCC2)c1C (stereo not drawn) | · | · | -5 | 8 | -1
CN(c1ccc(OCC(=O)Nc2nc3ccccc3s2)cc1)S(=O)(=O)c1ccccc1 | -2 | 0 | 1 | -9 | 51*
CN(Cc1cccs1)C(=O)CSc1nc(N)cc(N)n1 | 1 | 39* | 6 | -29 | -6
COc1c(O)cc2oc(-c3ccc(O)cc3)cc(=O)c2c1O | -4 | 2 | -6 | -71 | -15
CCOc1ccc(N(CC(=O)N2CCCCCC2)S(C)(=O)=O)cc1 | -2 | 0 | 7 | 11 | 2
O=C(CSc1nc2nc(-c3cccs3)cc(C(F)(F)F)c2c(=O)[nH]1)Nc1c(F)c(F)c(F)c(F)c1F | 7 | 0 | 11 | 2 | 57*
Cc1ccc(S(=O)(=O)N2CCOCC2)cc1C(=O)NCCN1C(=O)S/C(=C\c2ccccc2Cl)C1=O | 2 | 0 | 0 | 8 | 3
Cc1nc(C(=O)O)nn1-c1cc(Cl)ccc1Cl | 0 | 0 | 4 | 17 | 2
O=C(COC(=O)COc1ccc(Br)cc1)NC1CCCCCC1 | 0 | · | -9 | -10 | 79*
CC1(C(=O)NS(=O)(=O)C2CC2)CCN(C(=O)C2(c3ccc(Cl)cc3)CCCC2)C1 (stereo not drawn) | · | · | · | -3 | -4
CCCCCCc1cc2cc(S(=O)(=O)c3ccc(Cl)cc3)c(=O)oc2cc1O | 3 | · | 7 | -15 | 53*
CN(C)S(=O)(=O)c1ccc(C(=O)NCCOc2ccccc2)cc1 | 1 | 2 | -25 | -111 | -32
CN(C)CCNc1ccc(CO)c2sc3ccc(O)cc3c(=O)c12 | · | · | 49* | -2 | -53
C=C1CC2(OC1=O)c1ccccc1CCc1ccccc12 | · | · | 27 | 4 | 51*
CCCNS(=O)(=O)c1ccc(NC(=O)Cc2cccs2)cc1 | -3 | 0 | 13 | -22 | 3
O=C(Nc1ccccc1)c1cc(C2CCCN(C(=O)C3CC3)C2)on1 (stereo not drawn) | · | · | · | -32 | 76*
COc1cc(CN2CCCC(N3CCN(c4ccccc4C)CC3)C2)cc(Cl)c1O (stereo not drawn) | 1 | 1 | 78* | -15 | -11
Cc1ccc(S(=O)(=O)C=CS(=O)(=O)c2ccc(C)cc2)cc1 | · | · | -2 | 7 | 3
Cc1ccnc(SCC(=O)Nc2sc3c(c2C#N)CCC(C(C)(C)C)C3)n1 (stereo not drawn) | -2 | 0 | -8 | -13 | 16
CC1C/C(=C/c2ccncc2)C(=O)/C(=C/c2ccncc2)C1 (stereo not drawn) | 1 | -4 | 92* | -3 | 66*
CCN(CC(=O)NC1CCS(=O)(=O)C1)Cc1nc2c(Br)cc(Br)cc2c(=O)[nH]1 (stereo not drawn) | 17 | 0 | -5 | -10 | 5
Cc1ccc(S(=O)(=O)c2ccc([N+](=O)[O-])cn2)cc1 | 0 | 3 | 60* | -1 | 59*
